Active and inactive are the calls of the source. The rule behind the calls is not given here.
How the values were obtained:
[1] = biological target: Histamine H1 receptor (Cavia porcellus) (UniProt P31389); assay: Activity at histamine H1 receptor in isolated guinea pig ileum up to 10 uM; format: functional, tissue-based
Histamine H3 receptor [2] = biological target: Histamine H3 receptor (Rattus norvegicus, UniProt Q9QYN8); assay: Displacement of [3H]RAMHA from histamine H3 receptor in rat brain membranes; format: cell membranes
Procedure, shortened: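 Rat cerebral cortex membranes incubated 60 min at room temperature with 0.5 nM [3H](R)-α-methylhistamine in 50 mM Tris–HCl/0.5 mM EDTA/50 mM NaCl, pH 7.4; compounds 0.01 nM–10 µM. Rapid filtration, two ice-cold buffer washes, scintillation counting. Non-specific binding: 10 µM thioperamide. IC50 from displacement curves; mean of three experiments.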

Histamine H3 receptor [3] = biological target: T1, Histamine H3 receptor (Homo sapiens, UniProt Q9Y5N1); assay: Displacement of [3H]RAMHA from human histamine H3 receptor transfected in SK-N-MC cells; format: cell-based
Procedure, shortened: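 Membranes from SK-N-MC cells stably expressing human H3 receptor, incubated 60 min at room temperature with 0.5 nM [3H](R)-α-methylhistamine in 50 mM Tris–HCl/5 mM EDTA, pH 7.4; compounds 0.01 nM–10 µM. Filtration, two ice-cold washes, scintillation counting. Non-specific binding: 10 µM histamine. IC50 estimated from displacement curves.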

[4] = biological target: Histamine H2 receptor (Cavia porcellus) (UniProt P47747); assay: Activity at histamine H2 receptor in isolated guinea pig atrium up to 10 uM; format: functional, tissue-based; conditions: Cardiac atrium
[5] = biological target: Histamine H3 receptor (Cavia porcellus) (UniProt Q9JI35); assay: Activity at histamine H3 receptor assessed as RAMHA-induced inhibition of electrically-stimulated guinea pig isolated ileum; format: functional, tissue-based; conditions: filed as antagonist
[6] = biological target: T2, Acetylcholinesterase (Rattus norvegicus) (UniProt P37136); assay: Inhibition of AChE in rat brain at 10 uM; format: tissue-based
T2 sequence (whole entry): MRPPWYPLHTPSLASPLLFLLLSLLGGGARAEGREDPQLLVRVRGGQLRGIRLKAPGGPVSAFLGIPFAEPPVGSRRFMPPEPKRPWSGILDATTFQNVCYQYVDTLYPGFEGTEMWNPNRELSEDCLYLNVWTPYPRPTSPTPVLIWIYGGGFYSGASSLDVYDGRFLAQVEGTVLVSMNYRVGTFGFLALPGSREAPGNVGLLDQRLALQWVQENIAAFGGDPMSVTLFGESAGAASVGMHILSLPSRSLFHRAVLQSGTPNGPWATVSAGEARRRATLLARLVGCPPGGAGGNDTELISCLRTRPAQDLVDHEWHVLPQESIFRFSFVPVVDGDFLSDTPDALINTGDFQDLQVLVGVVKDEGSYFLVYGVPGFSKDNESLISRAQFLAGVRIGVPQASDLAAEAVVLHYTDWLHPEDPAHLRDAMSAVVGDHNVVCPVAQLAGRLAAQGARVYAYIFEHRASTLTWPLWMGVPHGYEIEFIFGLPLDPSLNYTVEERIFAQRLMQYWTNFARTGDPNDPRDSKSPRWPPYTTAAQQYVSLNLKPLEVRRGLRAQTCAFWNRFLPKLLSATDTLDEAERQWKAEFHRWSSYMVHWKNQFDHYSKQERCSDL

Histamine H3 receptor [7] = biological target: T1, Histamine H3 receptor; assay: Antagonist activity against histamine H3 receptor assessed as beta galactosidase reporter gene transactivation in SK-N-MC cells; format: functional, cell-based
Procedure, shortened: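 SK-N-MC cells expressing human H3 receptor; compounds (0.1 nM–10 µM) added to media, 5 min later forskolin (5 µM) and cumulative (R)-α-methylhistamine (0.1 nM–1 µM). After 6 h at 37 °C, cells lysed (0.5% Triton, 40 mM β-mercaptoethanol); read-out by absorbance 570 nm after overnight incubation at 20 °C.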

Histamine H3 receptor (Cavia porcellus), sequence (Q9JI35 whole entry): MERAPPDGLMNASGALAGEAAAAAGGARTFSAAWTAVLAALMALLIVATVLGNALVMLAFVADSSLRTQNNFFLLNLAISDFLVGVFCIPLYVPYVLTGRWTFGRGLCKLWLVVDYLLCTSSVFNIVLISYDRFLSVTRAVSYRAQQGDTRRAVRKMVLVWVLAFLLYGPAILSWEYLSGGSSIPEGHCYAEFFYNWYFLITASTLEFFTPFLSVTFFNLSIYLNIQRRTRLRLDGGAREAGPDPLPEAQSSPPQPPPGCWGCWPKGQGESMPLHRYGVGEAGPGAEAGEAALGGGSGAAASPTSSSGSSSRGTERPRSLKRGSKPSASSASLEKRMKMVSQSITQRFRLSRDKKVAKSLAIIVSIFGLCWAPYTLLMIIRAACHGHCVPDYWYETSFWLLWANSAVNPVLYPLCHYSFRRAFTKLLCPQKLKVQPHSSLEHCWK
Histamine H2 receptor (Cavia porcellus), sequence (P47747 whole entry): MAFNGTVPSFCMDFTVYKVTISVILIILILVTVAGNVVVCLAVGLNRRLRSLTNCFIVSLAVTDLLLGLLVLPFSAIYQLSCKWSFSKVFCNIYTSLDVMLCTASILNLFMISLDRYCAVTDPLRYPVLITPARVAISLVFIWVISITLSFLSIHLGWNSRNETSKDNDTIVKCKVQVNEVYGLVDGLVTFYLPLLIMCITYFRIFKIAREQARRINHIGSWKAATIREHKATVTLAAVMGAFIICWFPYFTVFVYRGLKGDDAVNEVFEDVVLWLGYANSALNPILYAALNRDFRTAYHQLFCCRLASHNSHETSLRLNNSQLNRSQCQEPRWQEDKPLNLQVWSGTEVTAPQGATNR
Histamine H1 receptor (Cavia porcellus), sequence (P31389 whole entry): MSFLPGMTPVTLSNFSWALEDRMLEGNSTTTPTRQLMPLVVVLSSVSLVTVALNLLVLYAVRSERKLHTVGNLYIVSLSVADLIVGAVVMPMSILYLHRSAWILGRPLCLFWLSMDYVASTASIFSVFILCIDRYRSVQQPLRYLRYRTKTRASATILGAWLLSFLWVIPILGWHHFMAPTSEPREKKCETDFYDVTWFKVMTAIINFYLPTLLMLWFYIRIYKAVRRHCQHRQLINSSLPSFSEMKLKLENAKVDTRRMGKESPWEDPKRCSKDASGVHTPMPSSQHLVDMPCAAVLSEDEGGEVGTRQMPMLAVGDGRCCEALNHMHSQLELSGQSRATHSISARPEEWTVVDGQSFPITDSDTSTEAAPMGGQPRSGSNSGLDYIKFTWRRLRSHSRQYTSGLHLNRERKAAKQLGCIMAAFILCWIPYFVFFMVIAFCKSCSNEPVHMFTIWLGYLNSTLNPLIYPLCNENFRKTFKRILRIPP
T1 sequence (Q9Y5N1 whole entry): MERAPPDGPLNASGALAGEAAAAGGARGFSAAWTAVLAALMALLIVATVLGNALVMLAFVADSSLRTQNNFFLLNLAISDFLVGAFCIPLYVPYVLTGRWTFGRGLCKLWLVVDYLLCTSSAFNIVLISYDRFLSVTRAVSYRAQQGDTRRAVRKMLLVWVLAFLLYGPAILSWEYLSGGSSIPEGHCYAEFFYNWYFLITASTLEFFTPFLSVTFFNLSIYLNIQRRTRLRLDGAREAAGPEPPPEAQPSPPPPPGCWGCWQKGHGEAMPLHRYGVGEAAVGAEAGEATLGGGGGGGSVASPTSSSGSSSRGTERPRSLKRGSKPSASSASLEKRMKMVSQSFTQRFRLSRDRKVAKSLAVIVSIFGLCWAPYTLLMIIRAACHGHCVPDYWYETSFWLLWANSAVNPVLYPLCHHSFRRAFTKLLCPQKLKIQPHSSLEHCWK
Histamine H3 receptor (Rattus norvegicus, UniProt Q9QYN8), sequence (Q9QYN8 whole entry): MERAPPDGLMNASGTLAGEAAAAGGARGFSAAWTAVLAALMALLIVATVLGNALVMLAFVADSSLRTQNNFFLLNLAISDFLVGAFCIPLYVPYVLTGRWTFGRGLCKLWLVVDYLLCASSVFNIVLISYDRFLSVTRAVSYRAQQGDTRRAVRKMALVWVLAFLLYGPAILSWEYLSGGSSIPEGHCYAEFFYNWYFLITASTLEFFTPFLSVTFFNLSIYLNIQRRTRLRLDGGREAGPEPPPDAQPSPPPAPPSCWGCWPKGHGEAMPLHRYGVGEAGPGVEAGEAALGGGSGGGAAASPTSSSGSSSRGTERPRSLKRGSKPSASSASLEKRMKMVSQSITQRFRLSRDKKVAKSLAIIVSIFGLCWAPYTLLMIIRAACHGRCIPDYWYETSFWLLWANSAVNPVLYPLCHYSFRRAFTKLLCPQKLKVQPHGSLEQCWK

Activity [1] | Ki (Histamine H3 receptor [2]) [nM] | Ki (Histamine H3 receptor [3]) [nM] | Activity [4] | Activity [5] | pKb (Histamine H3 receptor [7]) | Structure (SMILES) | inhibition [6] [%]
inactive | 115 | 46.8 | inactive | Antagonist |  | O=C1CCCCN1Cc1ccc(-c2ccc(CN3CCCCC3)cc2)cc1 | 
inactive | 1.2 | 0.339 | inactive | Antagonist | 8.77 | c1cc(-c2ccc(CN3CCCCC3)cc2)ccc1CN1CCCCC1 | 
inactive | 4070 | 1230 | inactive | Antagonist |  | c1cc(CN2CCCCC2)ccc1CN1CCCCC1 | 
inactive | 2090 | 562 | inactive | Antagonist |  | c1cc(-c2ccc(CNC3CCCCC3)cc2)ccc1CNC1CCCCC1 | 
inactive | 6.61 | 1.86 | inactive | Antagonist |  | CN(C)Cc1ccc(-c2ccc(CN(C)C)cc2)cc1 | 
inactive | 3890 | 1410 | inactive | Antagonist |  | CC(=O)N1CCN(Cc2ccc(-c3ccc(CN4CCN(C(C)=O)CC4)cc3)cc2)CC1 | 
inactive | 8710 | 4470 | inactive | Antagonist |  | NCc1ccc(-c2ccc(CN)cc2)cc1 | 
inactive | 3.98 | 1.17 | inactive | Antagonist |  | c1cc(-c2ccc(CCN3CCCCC3)cc2)ccc1CCN1CCCCC1 | 
inactive | 214 | 37.2 | inactive | Antagonist |  | CN(Cc1ccc(-c2ccc(CN(C)C3CCCCC3)cc2)cc1)C1CCCCC1 | 
inactive | 81.3 | 12.3 | inactive | Antagonist |  | c1cc(-c2ccc(CN3CCOCC3)cc2)ccc1CN1CCOCC1 | 
inactive | 676 | 398 | inactive | Antagonist |  | CC1CC(C)CN(Cc2ccc(-c3ccc(CN4CC(C)CC(C)C4)cc3)cc2)C1 (stereo not drawn) | 
inactive | 46.8 | 6.31 | inactive | Antagonist |  | CC(=O)N1CCN(Cc2ccc(-c3ccc(CN4CCCCC4)cc3)cc2)CC1 | 
inactive | 3310 | 759 | inactive | Antagonist |  | CCCCCNCc1ccc(-c2ccc(CNCCCCC)cc2)cc1 | 

Structure (SMILES) | Activity [1] | Ki (Histamine H3 receptor [2]) [nM] | Ki (Histamine H3 receptor [3]) [nM] | Activity [4] | Activity [5] | pKb (Histamine H3 receptor [7]) | inhibition [6] [%]
c1cc(-c2ccc(CN3CCCCC3)cc2)ccc1CNC1CCCCC1 | inactive | 9.12 | 1.7 | inactive | Antagonist |  | 50
CC1CCN(Cc2ccc(-c3ccc(CN4CCC(C)CC4)cc3)cc2)CC1 | inactive | 15.1 | 6.17 | inactive | Antagonist |  | 50
